Pemphigus Ab inh: blocks pemphigus antibody binding to human desmoglein-3; DSG3-coupled beads, scFv-anti-DSG3-GFP binding, flow cytometry; hits give low values; binding (percent of control), % at 10 µM; hit rate 0.48% among 310,000; P32926;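 active means binding more than 3 SD below its plate's average and above zero; inconclusive means below that plate limit but binding exactly zero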;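 further: hits lower antibody fragment binding to DSG3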
SUMO1 PPI mod: SUMO1-SIM interaction modulation. P63165. SUMO1 binding to a labelled peptide, TR-FRET, 1 h. inhibition, % at 20 µM. hit rate 0.33% among 360,000. AID 602429; in the data active means inhibition above about 37%
Target sequence (P63165 whole entry, looked up): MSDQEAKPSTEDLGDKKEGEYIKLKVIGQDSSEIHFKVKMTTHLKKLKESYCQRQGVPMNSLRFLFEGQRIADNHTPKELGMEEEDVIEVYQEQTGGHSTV
STEP block: blocks human striatal-enriched tyrosine phosphatase. recombinant STEP, OMFP fluorogenic substrate, fluorescence. P54829. AID 588621. inhibition, % at 20 µM. hit rate 0.25% among 360,000;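 active means inhibition at 20 µM, scaled per plate between control wells, above about 37%, limit read from the data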
Target sequence (P54829 whole entry, looked up): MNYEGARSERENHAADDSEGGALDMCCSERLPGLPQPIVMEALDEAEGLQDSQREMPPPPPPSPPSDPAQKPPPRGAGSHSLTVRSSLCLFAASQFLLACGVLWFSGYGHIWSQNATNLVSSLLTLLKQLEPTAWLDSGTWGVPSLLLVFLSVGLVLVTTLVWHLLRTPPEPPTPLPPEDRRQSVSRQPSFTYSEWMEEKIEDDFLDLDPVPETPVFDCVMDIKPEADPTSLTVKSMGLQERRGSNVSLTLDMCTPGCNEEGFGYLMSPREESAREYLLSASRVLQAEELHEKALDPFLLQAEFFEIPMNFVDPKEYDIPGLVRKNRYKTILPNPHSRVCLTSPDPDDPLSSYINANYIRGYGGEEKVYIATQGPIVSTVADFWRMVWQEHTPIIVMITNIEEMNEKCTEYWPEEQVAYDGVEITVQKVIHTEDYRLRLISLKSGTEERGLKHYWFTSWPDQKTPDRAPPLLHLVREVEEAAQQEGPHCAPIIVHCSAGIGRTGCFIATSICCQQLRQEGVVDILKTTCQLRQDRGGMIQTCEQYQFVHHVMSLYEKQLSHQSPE
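medium = Bis-Tris buffer pH 6.0, 2.5 mM DTT, 0.005% Tween 20 | test system = STEP (striatal-enriched tyrosine phosphatase) enzyme, cell-free | measure = normalized % inhibition | compound dosing = 20 µM, 1% DMSO | also added = 25 µM OMFP | schedule = reaction 20 min, ambient temperature | measured by = fluorescence read at 480 nm ex / 540 nm em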
LMPTP block: LMPTP (human) inhibition | recombinant LMPTP-A, OMFP fluorogenic substrate, fluorescence intensity | P24666 | inhibition, % at 20 µM | AID 651560 | hit rate 0.22% among 360,000;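 active means compounds that cut the enzyme signal by at least half of the control window in the single-dose screen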
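Buffer or medium: Bis-Tris pH 6.0, DTT, detergent; Assay system: LMPTP-A enzyme; Quantity: 0.625 nM enzyme; Detection: endpoint fluorescence intensity; Times: 50 min dark incubation at room temperature; Controls: substrate-only low control, DMSO enzyme-plus-substrate high control; Doses: single 20 µM dose; Read-out: percent inhibition versus substrate-only and uninhibited controls; Reagent: 400 µM OMFP.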
Scp1 inh: blocks human Scp-1 phosphatase activity | AID 493091 | Recombinant Scp1, phosphopeptide, malachite green phosphate absorbance | Q9GZU7 | inhibition, % at 20 µM | hit rate 0.88% among 340,000;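 active means inhibition above about 50% at 20 µM, limit read from the data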
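Times: enzyme reaction 45 min at room temperature, colour 5 min, stabilisation 30 min. Material: SCP-1 catalytic fragment, aa 76-261. Medium: Acidic Tris acetate buffer with magnesium and detergent. Signal: colorimetric free-phosphate detection, absorbance 630 nm. Read-out basis: % inhibition of SCP-1 phosphate liberation. Reagent: Phosphorylated 17-residue peptide substrate.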
Hits are given with their value. Compounds with a hit are over-represented: about 1.7% of the library has one in this group of screens.

What do the screens show for `Cc1ccc(NC(=O)C(=O)NCCc2c[nH]c3ccccc23)cc1C`?
Pemphigus Ab inh: inactive; SUMO1 PPI mod: inactive; STEP block: inactive; LMPTP block: inactive; Scp1 inh: inactive

Results for CS(=O)(=O)N1CCC(Oc2ccccc2C(=O)NC(C2CC2)C2CC2)CC1 ?
Pemphigus Ab inh: inactive; SUMO1 PPI mod: 40; STEP block: inactive; LMPTP block: inactive; Scp1 inh: inactive

How did CC(=O)c1c(C)n(C)c2ccc(OC(=O)c3ccco3)cc12 do in these assays?
Pemphigus Ab inh: inactive; SUMO1 PPI mod: inactive; STEP block: inactive; LMPTP block: inactive; Scp1 inh: inactive

What do the screens show for `Cc1cc2nc3c(=O)[nH]c(=O)[nH]c3nc2c([N+](=O)[O-])c1N`?
Pemphigus Ab inh: 35; SUMO1 PPI mod: 100; STEP block: inactive; LMPTP block: inactive; Scp1 inh: 72

Results for CCOC(=O)C1(Cc2ccccc2C)CCCN(S(=O)(=O)c2cccnc2)C1 (stereo not given) ?
Pemphigus Ab inh: inactive; SUMO1 PPI mod: inactive; STEP block: inactive; LMPTP block: inactive; Scp1 inh: inactive

Results for Cc1cc(N2CC(C)OC(C)C2)n2cc(-c3ccccc3)nc2n1 (stereo not given) ?
Pemphigus Ab inh: inactive; SUMO1 PPI mod: inactive; STEP block: inactive; LMPTP block: inactive; Scp1 inh: inactive

How did Cc1ccc(NC(=O)c2sc(N)nc2-c2ccc([N+](=O)[O-])cc2)cc1C do in these assays?
Pemphigus Ab inh: 63; SUMO1 PPI mod: inactive; STEP block: inactive; LMPTP block: inactive; Scp1 inh: inactive

What do the screens show for `CCN(CC)S(=O)(=O)c1ccc2[nH]c(=O)cc(C(=O)Nc3ccccc3N3CCOCC3)c2c1`?
Pemphigus Ab inh: inactive; SUMO1 PPI mod: inactive; STEP block: inactive; LMPTP block: inactive; Scp1 inh: inactive

Results for Cc1nn(CCc2nn[nH]n2)c2nc(-c3ccc(C4CCCCC4)cc3)cc(C(F)(F)F)c12 ?
Pemphigus Ab inh: inactive; SUMO1 PPI mod: 40; STEP block: inactive; LMPTP block: inactive; Scp1 inh: inactive

Results for Cc1ccccc1C(=O)NN1C(=O)CSC1=S ?
Pemphigus Ab inh: inactive; SUMO1 PPI mod: inactive; STEP block: inactive; LMPTP block: inactive; Scp1 inh: inactive

What do the screens show for `CC(/C=C1\SC(=S)N(c2ccc(C(=O)O)cc2)C1=O)=C\c1ccccc1`?
Pemphigus Ab inh: inactive; SUMO1 PPI mod: 57; STEP block: inactive; LMPTP block: inactive; Scp1 inh: inactive

What do the screens show for `COc1cc(/C=C2\SC(=O)N(c3cccc(Cl)c3)C2=O)cc([N+](=O)[O-])c1O`?
Pemphigus Ab inh: inactive; SUMO1 PPI mod: inactive; STEP block: 97.6; LMPTP block: 82.2; Scp1 inh: 56.2

How did O=C(Cn1ncc2c([nH]c3ccccc32)c1=O)N1CCN(c2ccccn2)CC1 do in these assays?
Pemphigus Ab inh: -6.6; SUMO1 PPI mod: inactive; STEP block: inactive; LMPTP block: inactive; Scp1 inh: inactive

How did O=C(Cn1cc([N+](=O)[O-])ccc1=O)N1CCc2ccccc21 do in these assays?
Pemphigus Ab inh: inactive; SUMO1 PPI mod: inactive; STEP block: inactive; LMPTP block: inactive; Scp1 inh: inactive

How did CC(=O)Oc1cc(C(=O)OCC(=O)NC23CC4CC(CC(C4)C2)C3)cc(OC(C)=O)c1OC(C)=O do in these assays?
Pemphigus Ab inh: inconclusive; SUMO1 PPI mod: inactive; STEP block: inactive; LMPTP block: inactive; Scp1 inh: 69.8

What do the screens show for `C=CCOC(=O)c1cc(-c2ccc(/C=C3\C(=O)NC(=O)C(C#N)=C3C)o2)ccc1Cl`?
Pemphigus Ab inh: inactive; SUMO1 PPI mod: 43.4; STEP block: inactive; LMPTP block: inactive; Scp1 inh: 87.0

How did CCOc1ccc(-c2nonc2NC(=O)c2ccco2)cc1OCC do in these assays?
Pemphigus Ab inh: inactive; SUMO1 PPI mod: inactive; STEP block: inactive; LMPTP block: inactive; Scp1 inh: inactive

What do the screens show for `O=C(O)c1ccccc1NS(=O)(=O)c1ccc(N/N=C/c2cccc(O)c2O)c([N+](=O)[O-])c1`?
Pemphigus Ab inh: inactive; SUMO1 PPI mod: inactive; STEP block: inactive; LMPTP block: 69.4; Scp1 inh: 88.5

How did CC(C)(C)NC(=O)Cc1ccc(S(=O)(=O)N2CCCC2)s1 do in these assays?
Pemphigus Ab inh: 75.2; SUMO1 PPI mod: inactive; STEP block: inactive; LMPTP block: inactive; Scp1 inh: inactive

How did Cc1ccc(S(=O)(=O)N2CCOCC2)cc1NC(=O)COC(=O)CCc1c[nH]c2ccccc12 do in these assays?
Pemphigus Ab inh: inactive; SUMO1 PPI mod: inactive; STEP block: inactive; LMPTP block: inactive; Scp1 inh: inactive

How did O=C(CSc1nnc(-c2ccccc2)o1)OCc1ccccc1 do in these assays?
Pemphigus Ab inh: inactive; SUMO1 PPI mod: inactive; STEP block: inactive; LMPTP block: inactive; Scp1 inh: inactive

How did CN(C)S(=O)(=O)c1ccc(Cl)c(C(=O)OCC(=O)c2ccco2)c1 do in these assays?
Pemphigus Ab inh: inactive; SUMO1 PPI mod: inactive; STEP block: inactive; LMPTP block: inactive; Scp1 inh: inactive

Results for CCCCC(CC)CN=C(N)NC(N)=NCCCCCCN=C(N)NC(N)=NCC(CC)CCCC (stereo not given) ?
Pemphigus Ab inh: inactive; SUMO1 PPI mod: 86; STEP block: inactive; LMPTP block: inactive; Scp1 inh: inactive

What do the screens show for `Nc1c(/C=C2/C=CC(=O)C(O)=C2)c(=O)nc2sc(CC(=O)N3CCCC3)nn12`?
Pemphigus Ab inh: inactive; SUMO1 PPI mod: inactive; STEP block: inactive; LMPTP block: inactive; Scp1 inh: 88

How did Cc1ccc(-n2c(SCC(=O)NCC3CCCO3)nc3ccccc3c2=O)cc1C (stereo not given) do in these assays?
Pemphigus Ab inh: inactive; SUMO1 PPI mod: inactive; STEP block: inactive; LMPTP block: inactive; Scp1 inh: inactive

Results for O=C(c1ccco1)N1CCC(c2nc3c(nnn3Cc3ccc(F)cc3)c(=O)[nH]2)CC1 ?
Pemphigus Ab inh: inactive; SUMO1 PPI mod: inactive; STEP block: inactive; LMPTP block: inactive; Scp1 inh: inactive

What do the screens show for `COC1=C/C(=C/c2c(N)n3nc(CC(=O)N4CCCC4)sc3nc2=O)C=CC1=O`?
Pemphigus Ab inh: inconclusive; SUMO1 PPI mod: inactive; STEP block: inactive; LMPTP block: inactive; Scp1 inh: inactive

Results for CCn1c(SC(C)C(=O)O)nc2sc3c(c2c1=O)CCC3 (stereo not given) ?
Pemphigus Ab inh: inactive; SUMO1 PPI mod: inactive; STEP block: inactive; LMPTP block: inactive; Scp1 inh: 78

What do the screens show for `S=c1[nH]c(-c2ccccc2)cn1/N=C/c1cccnc1`?
Pemphigus Ab inh: 80; SUMO1 PPI mod: inactive; STEP block: inactive; LMPTP block: inactive; Scp1 inh: inactive

What do the screens show for `C/C=C(/C)C(=O)Nc1cccc(C2=NOC3(C2)C[C@H](C(N)=O)N(C(=O)c2ccc(Cl)cc2)C3)c1` (stereo not given in full)?
Pemphigus Ab inh: inactive; SUMO1 PPI mod: inactive; STEP block: inactive; LMPTP block: inactive; Scp1 inh: inactive

What do the screens show for `COC(=O)Oc1nsnc1N1CCOCC1`?
Pemphigus Ab inh: inactive; SUMO1 PPI mod: inactive; STEP block: inactive; LMPTP block: inactive; Scp1 inh: 69.5

Results for NC(=S)NNc1cccc2cccnc12 ?
Pemphigus Ab inh: inactive; SUMO1 PPI mod: inactive; STEP block: inactive; LMPTP block: 50.5; Scp1 inh: inactive

How did OCCCc1cn(-c2ccccc2)c2ccccc12 do in these assays?
Pemphigus Ab inh: inactive; SUMO1 PPI mod: inactive; STEP block: inactive; LMPTP block: inactive; Scp1 inh: inactive

How did Cc1cc(C)c2nc(NNC(=O)c3cc(=O)c4ccccc4o3)sc2c1 do in these assays?
Pemphigus Ab inh: inactive; SUMO1 PPI mod: inactive; STEP block: inactive; LMPTP block: inactive; Scp1 inh: inactive

How did CCN(CC)c1ccc(/C=N/N2C(=O)c3ccccc3C2=O)cc1 do in these assays?
Pemphigus Ab inh: 63; SUMO1 PPI mod: inactive; STEP block: inactive; LMPTP block: inactive; Scp1 inh: inactive

Screening data from PubChem BioAssay.
